# Experimental data from ChEMBL document CHEMBL1123167, “Synthesis and evaluation of phenyl- and benzoylpiperazines as potential serotonergic agents” (J Med Chem, 1986).
# Calls of active or inactive are those of the source. The calls are words filed in the database; no cut-off is given here.
# Columns and labels:
# [1] = Displacement of […] from 5-hydroxytryptamine 1 receptor of rat cortex
# [2] = target: Serotonin 2 (5-HT2) receptor (Rattus norvegicus, UniProt P30994+P08909+P14842); experiment: Displacement of [3H]ketanserin from 5-hydroxytryptamine 2 receptor of rat cortex
# Outline: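 Rat tissue homogenate (4 mg wet weight per assay) in 50 mM Tris, 5 mM MgCl2, 0.5 mM EDTA, pH 7.4 at 37 °C, competed against 0.4 nM [3H]ketanserin. Bound ligand was collected on glass fiber filters and counted by liquid scintillation. Assays were run in triplicate. IC50 came from a 23-point curve by nonlinear least-squares fitting, and Ki = IC50/(1 + [D]/KD).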
# Rattus norvegicus [3] = experiment: Compound was evaluated for ED50 in DOM-trained rats at dosage 9.0 mg/kg. Number of animals responding/number of animals are 3/3; assay type: functional
# Rattus norvegicus [4] = experiment: Stimulus generalization in DOM-trained rats at dosage 1.0 mg/kg. Number of animals responding/number of animals are 3/3; assay type: functional
# Rattus norvegicus [5] = experiment: Stimulus generalization in DOM-trained rats at dosage 3.0 mg/kg. Number of animals responding/number of animals are 3/3; assay type: functional
# Rattus norvegicus [6] = experiment: Stimulus generalization in DOM-trained rats at dosage 5.0 mg/kg. Number of animals responding/number of animals are 3/3; assay type: functional
# Rattus norvegicus [7] = experiment: Stimulus generalization in DOM-trained rats at dosage 8.0 mg/kg. Number of animals responding/number of animals are 3/3; assay type: functional
# Rattus norvegicus [8] = experiment: Stimulus generalization in DOM-trained rats at dosage 9.0 mg/kg. Number of animals responding/number of animals are 3/3; assay type: functional
# Rattus norvegicus [9] = experiment: Stimulus generalization in DOM-trained rats at dosage 0.1 mg/kg. Number of animals responding/number of animals are 3/3; assay type: functional
# Rattus norvegicus [10] = experiment: Stimulus generalization in DOM-trained rats at dosage 0.5 mg/kg. Number of animals responding/number of animals are 2/3; assay type: functional
# Rattus norvegicus [11] = experiment: Stimulus generalization in TFMPP-trained rats at dosage 1.0 mg/kg. Number of animals responding/number of animals are 5/5; assay type: functional
# Rattus norvegicus [12] = experiment: Stimulus generalization in TFMPP-trained rats at dosage 1.2 mg/kg. Number of animals responding/number of animals are 5/5; assay type: functional
# Rattus norvegicus [13] = experiment: Stimulus generalization in TFMPP-trained rats at dosage 0.1 mg/kg. Number of animals responding/number of animals are 4/5; assay type: functional
# Rattus norvegicus [14] = experiment: Stimulus generalization in TFMPP-trained rats at dosage 0.4 mg/kg. Number of animals responding/number of animals are 3/4; assay type: functional
# Rattus norvegicus [15] = experiment: Stimulus generalization in TFMPP-trained rats at dosage 0.05 mg/kg. Number of animals responding/number of animals are 4/4; assay type: functional
# Rattus norvegicus [16] = experiment: Stimulus generalization in DOM-trained rats at dosage 1.0 mg/kg. Number of animals responding/number of animals are 0/3; D=Disruption of behavior; assay type: functional, organism-based; design: dose 1 mg/kg
# Rattus norvegicus [17] = experiment: Compound was evaluated for ED50 in TFMPP-trained rats at dosage 0.50 mg/kg. Number of animals responding/number of animals are 4/4; assay type: functional
# Rattus norvegicus [18] = experiment: Stimulus generalization in TFMPP-trained rats at dosage 0.50 mg/kg. Number of animals responding/number of animals are 5/5; assay type: functional; conditions: dose 0.5 mg/kg
# Rattus norvegicus [19] = experiment: Stimulus generalization in TFMPP-trained rats at dosage 0.20 mg/kg. Number of animals responding/number of animals are 4/4; assay type: functional; conditions: dose 0.2 mg/kg
# Rattus norvegicus [20] = experiment: Stimulus generalization in TFMPP-trained rats at dosage 0.30 mg/kg. Number of animals responding/number of animals are 4/4; assay type: functional; conditions: dose 0.3 mg/kg
# Rattus norvegicus [21] = experiment: Stimulus generalization in TFMPP-trained rats at dosage 0.35 mg/kg. Number of animals responding/number of animals are 4/4; assay type: functional
# Rattus norvegicus [22] = experiment: Stimulus generalization in TFMPP-trained rats at dosage 0.15 mg/kg. Number of animals responding/number of animals are 3/3; assay type: functional
# Rattus norvegicus [23] = experiment: Stimulus generalization in TFMPP-trained rats at dosage 0.1 mg/kg. Number of animals responding/number of animals are 4/4; assay type: functional
# Rattus norvegicus [24] = experiment: Compound was evaluated for Effective Dose DOM-trained rats at dosage 12.0 mg/kg. Number of animals responding/number of animals are 5/5; assay type: functional
# Rattus norvegicus [25] = experiment: Stimulus generalization in DOM-trained rats at dosage 12.0 mg/kg. Number of animals responding/number of animals are 5/5; assay type: functional
# Rattus norvegicus [26] = experiment: Stimulus generalization in DOM-trained rats at dosage 4.0 mg/kg. Number of animals responding/number of animals are 5/5; assay type: functional
# Rattus norvegicus [27] = experiment: Stimulus generalization in DOM-trained rats at dosage 6.0 mg/kg. Number of animals responding/number of animals are 4/4; assay type: functional
# Rattus norvegicus [28] = experiment: Stimulus generalization in TFMPP-trained rats at dosage 1.5 mg/kg. Number of animals responding/number of animals are 3/3; assay type: functional
# Rattus norvegicus [29] = experiment: Stimulus generalization in TFMPP-trained rats at dosage 12.0 mg/kg. Number of animals responding/number of animals are 2/3; assay type: functional
# Rattus norvegicus [30] = experiment: Stimulus generalization in TFMPP-trained rats at dosage 12.5 mg/kg. Number of animals responding/number of animals are 0/3; Disruption of Behavior; assay type: functional, organism-based; design: dose 12.5 mg/kg
# Rattus norvegicus [31] = experiment: Stimulus generalization in TFMPP-trained rats at dosage 5.0 mg/kg. Number of animals responding/number of animals are 3/3; assay type: functional
# Rattus norvegicus [32] = experiment: Stimulus generalization in TFMPP-trained rats at dosage 8.0 mg/kg. Number of animals responding/number of animals are 3/3; assay type: functional
# Rattus norvegicus [33] = experiment: Stimulus generalization in DOM-trained rats at dosage 8.0 mg/kg. Number of animals responding/number of animals are 5/5; assay type: functional
# Rattus norvegicus [34] = experiment: Stimulus generalization in DOM-trained rats at dosage 12 mg/kg. Number of animals responding/number of animals are 4/4; assay type: functional
# Rattus norvegicus [35] = experiment: Stimulus generalization in DOM-trained rats at dosage 13.5 mg/kg. Number of animals responding/number of animals are 3/4; assay type: functional
# Rattus norvegicus [36] = experiment: Stimulus generalization in DOM-trained rats at dosage 14.0 mg/kg. Number of animals responding/number of animals are 1/5; D=Disruption of behavior; assay type: functional, organism-based; design: dose 14 mg/kg
# Rattus norvegicus [37] = experiment: Stimulus generalization in DOM-trained rats at dosage 15 mg/kg. Number of animals responding/number of animals are 1/4; D=Disruption of behavior; assay type: functional, organism-based; design: dose 15 mg/kg
# Rattus norvegicus [38] = experiment: Stimulus generalization in DOM-trained rats at dosage 18 mg/kg. Number of animals responding/number of animals are 0/4; D=Disruption of behavior; assay type: functional, organism-based; design: dose 18 mg/kg
# Rattus norvegicus [39] = experiment: Stimulus generalization in TFMPP-trained rats at dosage 1.2 mg/kg. Number of animals responding/number of animals are 4/4; assay type: functional
# Rattus norvegicus [40] = experiment: Stimulus generalization in TFMPP-trained rats at dosage 10 mg/kg. Number of animals responding/number of animals are 3/3; assay type: functional
# Rattus norvegicus [41] = experiment: Stimulus generalization in TFMPP-trained rats at dosage 15 mg/kg. Number of animals responding/number of animals are 3/3; assay type: functional
# Rattus norvegicus [42] = experiment: Stimulus generalization in TFMPP-trained rats at dosage 3.0 mg/kg. Number of animals responding/number of animals are 4/4; assay type: functional
# Rattus norvegicus [43] = experiment: Stimulus generalization in TFMPP-trained rats at dosage 6.0 mg/kg. Number of animals responding/number of animals are 4/4; assay type: functional
# Rattus norvegicus [44] = experiment: Stimulus generalization in DOM-trained rats at dosage 6.0 mg/kg. Number of animals responding/number of animals are 5/5; assay type: functional
# Rattus norvegicus [45] = experiment: Stimulus generalization in TFMPP-trained rats at dosage 10 mg/kg. Number of animals responding/number of animals are 5/5; assay type: functional
# Rattus norvegicus [46] = experiment: Stimulus generalization in TFMPP-trained rats at dosage 2.0 mg/kg. Number of animals responding/number of animals are 4/4; assay type: functional
# Rattus norvegicus [47] = experiment: Stimulus generalization in TFMPP-trained rats at dosage 5.0 mg/kg. Number of animals responding/number of animals are 4/4; assay type: functional
# Rattus norvegicus [48] = experiment: Stimulus generalization in TFMPP-trained rats at dosage 0.3 mg/kg. Number of animals responding/number of animals are 3/3; assay type: functional
smiles,measurement,setting,value
COc1cc(N2CCNCC2)c(OC)cc1Br,Ki,[1],820 nM
same,Ki,[2],2430 nM
same,ED50,Rattus norvegicus [3],4.08 mg/kg
same,Response,Rattus norvegicus [4],19%
same,Response,Rattus norvegicus [5],31%
same,Response,Rattus norvegicus [6],46%
same,Response,Rattus norvegicus [7],72%
same,Response,Rattus norvegicus [8],81%
COc1ccccc1N1CCNCC1,Ki,[1],35 nM
same,Ki,[2],3500 nM
same,Response,Rattus norvegicus [9],12%
same,Response,Rattus norvegicus [10],20%
same,Response,Rattus norvegicus [11],81%
same,Response,Rattus norvegicus [12],94%
same,Response,Rattus norvegicus [13],33%
same,Response,Rattus norvegicus [14],63%
same,Response,Rattus norvegicus [15],23%
same,Response,Rattus norvegicus [16],inactive
Cc1cccc(C(=O)N2CCNCC2)c1,Ki,[1],20700 nM
same,Ki,[2],49000 nM
FC(F)(F)c1cccc(N2CCNCC2)c1,Ki,[1],20 nM
same,Ki,[2],160 nM
same,ED50,Rattus norvegicus [17],0.17 mg/kg
same,Response,Rattus norvegicus [18],93%
same,Response,Rattus norvegicus [19],51%
same,Response,Rattus norvegicus [20],70%
same,Response,Rattus norvegicus [21],90%
same,Response,Rattus norvegicus [15],25%
same,Response,Rattus norvegicus [22],42%
same,Response,Rattus norvegicus [23],8%
COc1ccc(OC)c(C(=O)N2CCNCC2)c1,Ki,[1],> 100000 nM
same,Ki,[2],> 100000 nM
COc1ccc(N)c(C(=O)CCN)c1,Ki,[1],345 nM
same,Ki,[2],8480 nM
COc1cc(N2CCNCC2)c(OC)cc1C,Ki,[1],680 nM
same,Ki,[2],4710 nM
same,ED50,Rattus norvegicus [24],6.23 mg/kg
same,Response,Rattus norvegicus [25],83%
same,Response,Rattus norvegicus [26],21%
same,Response,Rattus norvegicus [27],53%
same,Response,Rattus norvegicus [28],11%
same,Response,Rattus norvegicus [29],30%
same,Response,Rattus norvegicus [30],Disrupted behaviour
same,Response,Rattus norvegicus [31],11%
same,Response,Rattus norvegicus [32],7%
same,Response,Rattus norvegicus [33],68%
O=C(c1cccc(Cl)c1)N1CCNCC1,Ki,[1],17100 nM
same,Ki,[2],55600 nM
COc1ccc(OC)c(N2CCNCC2)c1,Ki,[1],1040 nM
same,Ki,[2],8430 nM
same,Response,Rattus norvegicus [34],28%
same,Response,Rattus norvegicus [35],22%
same,Response,Rattus norvegicus [36],inactive
same,Response,Rattus norvegicus [37],inactive
same,Response,Rattus norvegicus [38],inactive
same,Response,Rattus norvegicus [39],14%
same,Response,Rattus norvegicus [40],19%
same,Response,Rattus norvegicus [41],14%
same,Response,Rattus norvegicus [42],6%
same,Response,Rattus norvegicus [43],14%
same,Response,Rattus norvegicus [44],10%
Oc1ccccc1N1CCNCC1,Ki,[1],150 nM
same,Ki,[2],17200 nM
same,Response,Rattus norvegicus [45],24%
same,Response,Rattus norvegicus [46],12%
same,Response,Rattus norvegicus [47],22%
same,Response,Rattus norvegicus [48],17%
